Experimental data: ChEMBL document CHEMBL1125159, “Synthesis and antihyperglycemic activity of novel 5-(naphthalenylsulfonyl)-2,4-thiazolidinediones” (J Med Chem, 1990)
Active and inactive are the calls of the source. No cut-off for these calls is given here.

Tests used:
Mus musculus [1] = species: Mus musculus; experiment: Decrease in blood glucose in mice compared to vehicle controls.; format: functional, organism-based
Summary of the method: (§1)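 Male genetically diabetic db/db mice (C57BL/KsJ, 3–7 months old), 4–6 per group. Compound 100 mg/kg given by oral gavage once daily for 4 days in 2% Tween 80/saline. Mice fasted 18 h before the final dose. Insulin 0.5 unit/kg sc given 2 h after drug. Tail-tip blood taken 2 h later from unanesthetized mice. Plasma glucose reported as percent change versus vehicle group, mean ± SE.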

Mus musculus [2] = species: Mus musculus; experiment: Percent decrease in blood glucose relative to vehicle-treated group with use of four to six mice; format: functional; summary of the method: as §1
[3] = Ionization constant for the compound; format: physicochemical
Mus musculus [4] = experiment: Plasma glucose level in diabetic db/db mice at a dose of 100 mg/kg per day for four days administered orally after 18-h fasted state
Mus musculus [5] = experiment: Plasma glucose level in diabetic db/db mice at a dose of 100 mg/kg per day for four days administered orally after fed state
Rattus norvegicus [6] = experiment: Blood lactate level in 24 hr fasted Sprauge-Dawley rats at a dose of 200 mg/kg per day in four divided doses which were administered intraperitoneally,; format: functional; settings: route intraperitoneal
Summary of the method: (§2)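 24 h-fasted Sprague-Dawley rats were dosed ip at 200 mg/kg per day in four divided doses. They were then anesthetized with halothane and blood was drawn from the iliac artery for blood lactate and plasma glucose. N = 8 rats per group, compared with vehicle (p < 0.05).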

Rattus norvegicus [7] = experiment: Plasma glucose level in 24 hr fasted Sprauge-Dawley rats at a dose of 200 mg/kg per day in four divided doses which were administered intraperitoneally; format: functional, organism-based; summary of the method: as §2
Rattus norvegicus [8] = experiment: Evaluated for the plasma glucose level in 24 hr fasted Sprauge-Dawley rats at a dose of 200 mg/kg/day in four divided doses administered intraperitoneally; format: functional, organism-based; summary of the method: as §2
Rattus norvegicus [9] = experiment: Evaluated for the blood lactate level in 24 hr fasted Sprague-Dawley rats at a dose of 200 mg/kg/day in four divided doses administered intraperitoneally; format: functional; settings: route intraperitoneal; summary of the method: as §2
Rattus norvegicus [10] = experiment: Blood lactate level in 24 hr fasted Sprauge-Dawley rats at a dose of 200 mg/kg per day in four divided doses which were administered intraperitoneally; format: functional; settings: route intraperitoneal; summary of the method: as §2

SMILES	Decrease (Mus musculus [1])	Decrease (Mus musculus [2])	other results
CN1C(=O)SC(S(=O)(=O)c2cccc3c(Br)cccc23)C1=O (stereo unspecified)	inactive	–	–
O=C1NC(=O)C([S+]([O-])c2ccc3ccccc3c2)S1 (stereo unspecified)	inactive	–	–
CCOC(=O)Oc1ccc2cc(SC3SC(=O)NC3=O)ccc2c1 (stereo unspecified)	inactive	–	–
CCOC(=O)Oc1cc2ccc(S(=O)(=O)C3SC(=O)NC3=O)cc2cc1OC(=O)OCC (stereo unspecified)	inactive	–	–
O=C1NC(=O)C(S(=O)(=O)Cc2ccc3ccccc3c2)S1 (stereo unspecified)	inactive	–	–
CN1C(=O)SC(C)(S(=O)(=O)c2cccc3c(Br)cccc23)C1=O (stereo unspecified)	inactive	–	–
CCCCCCCCS(=O)(=O)C1SC(=O)NC1=O (stereo unspecified)	inactive	–	–
O=C1NC(=O)C(S(=O)(=O)c2cccc3ccccc23)S1 (stereo unspecified)	–	-34%	–
O=C1NC(=O)C(Sc2ccc3ccccc3c2)S1 (stereo unspecified)	–	-29%	pKa [3]: 5.58
O=C1NC(=O)C(S(=O)(=O)c2ccc3cc(OCc4ccccc4)ccc3c2)S1 (stereo unspecified)	inactive	–	–
O=C1NC(=O)C(Oc2ccc3ccccc3c2)S1 (stereo unspecified)	inactive	–	–
O=C1NC(=O)C(Cc2ccc3ccccc3c2)S1 (stereo unspecified)	–	-38%	pKa [3]: 6.83
COc1ccc2cc(S(=O)(=O)C3SC(=O)NC3=O)ccc2c1C(F)(F)F (stereo unspecified)	inactive	–	–
COc1ccc2c(S(=O)(=O)C3SC(=O)NC3=O)cccc2c1C(F)(F)F (stereo unspecified)	–	-40%	–
O=C1NC(=O)C(S(=O)(=O)c2ccc3ccccc3c2)S1 (stereo unspecified)	–	-63%	Plasma glucose level (Mus musculus [4]): 243 mg/dL; pKa [3]: 3.95; Plasma glucose level (Mus musculus [5]): 352 mg/dL; Blood lactate (Rattus norvegicus [6]): 7.2 mg/dL; Plasma glucose level (Rattus norvegicus [7]): 77 mg/dL
O=C1NC(=O)C(Sc2ccc3ccccc3c2Br)S1 (stereo unspecified)	inactive	–	–
CCOC(=O)Oc1ccc2cc(S(=O)(=O)C3SC(=O)NC3=O)ccc2c1 (stereo unspecified)	inactive	–	–

SMILES	Decrease (Mus musculus [1])	Decrease (Mus musculus [2])	other results
CC1(COc2ccc(S(=O)(=O)C3SC(=O)NC3=O)cc2)CCCCC1 (stereo unspecified)	inactive	–	–
O=C1NC(=O)C(S(=O)(=O)c2ccc(Br)cc2)S1 (stereo unspecified)	inactive	–	–
O=C1NC(=O)C(S(=O)(=O)c2ccc3ccccc3c2Br)S1 (stereo unspecified)	inactive	–	–
N=C(N)NC(=N)NCCc1ccccc1 [PHENFORMIN]	–	–	Plasma glucose level (Rattus norvegicus [8]): 85 mg/dL; Blood lactate (Rattus norvegicus [9]): 12.2 mg/dL
CC1(S(=O)(=O)c2cccc3ccccc23)SC(=O)NC1=O (stereo unspecified)	inactive	–	–
COc1ccc2cc(SC3SC(=O)NC3=O)ccc2c1C(F)(F)F (stereo unspecified)	–	-32%	–
O=C1NC(=O)C(CSc2ccc3ccccc3c2)S1 (stereo unspecified)	inactive	–	–
COc1cccc2cccc(S(=O)(=O)C3SC(=O)NC3=O)c12 (stereo unspecified)	inactive	–	–
O=C1NC(=O)C(Sc2ccc3cc(O)c(O)cc3c2)S1 (stereo unspecified)	inactive	–	–
CCOC(=O)Oc1cc2ccc(SC3SC(=O)NC3=O)cc2cc1OC(=O)OCC (stereo unspecified)	–	-22%	–
CCCCCCCCSC1SC(=O)NC1=O (stereo unspecified)	inactive	–	–
O=C1NC(=O)C(S(=O)(=O)c2cccc3c(Br)cccc23)S1 (stereo unspecified)	–	-29%	–
CC1(COc2ccc(CC3SC(=O)NC3=O)cc2)CCCCC1 (stereo unspecified) [CIGLITAZONE]	–	-35%	Blood lactate (Rattus norvegicus [10]): 8 mg/dL; Plasma glucose level (Mus musculus [4]): 285 mg/dL; pKa [3]: 6.82; Plasma glucose level (Mus musculus [5]): 313 mg/dL; Plasma glucose level (Rattus norvegicus [7]): 83 mg/dL
COc1ccc2cc(S(=O)(=O)C3SC(=O)NC3=O)ccc2c1Br (stereo unspecified)	inactive	–	–
O=C1NC(=O)C(Sc2ccc3cc(O)ccc3c2)S1 (stereo unspecified)	–	-19%	–
O=C1NC(=O)C(S(=O)(=O)c2ccc(F)cc2)S1 (stereo unspecified)	inactive	–	–
